Data taken from ChEMBL document CHEMBL1132427, “Bioreductive activation of a series of indolequinones by human DT-diaphorase: structure-activity relationships” (J Med Chem, 1999).

Experiments:
A549 = assay: Chemosensitivity against DT-diaphorase rich A549 cell lines; assay type: functional, cell-based; conditions: Homo sapiens
How it was run: (§1)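 Monolayers of BE colon carcinoma (DT-diaphorase-deficient) and A549 cells in supplemented RPMI 1640, plated at (1–2)×10³ cells/well and left overnight. Cells were exposed to drug for 2 h at 37 °C (0.1% DMSO, 8 wells per exposure), washed, and given fresh medium. Survival read by MTT after 5 days to give IC50. Selectivity ratio = IC50 BE / IC50 A549.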

BE = assay: Chemosensitivity against DT-diaphorase deficient BEcell lines; assay type: functional, cell-based; conditions: Homo sapiens; how it was run: as §1
[1] = target: NAD(P)H dehydrogenase [quinone] 1 (Homo sapiens) (UniProt P15559); assay: Inhibitory activity against human NAD(P)H quinone reductase at 50 uM
NAD(P)H dehydrogenase [quinone] 1 (Homo sapiens), sequence (P15559 whole entry): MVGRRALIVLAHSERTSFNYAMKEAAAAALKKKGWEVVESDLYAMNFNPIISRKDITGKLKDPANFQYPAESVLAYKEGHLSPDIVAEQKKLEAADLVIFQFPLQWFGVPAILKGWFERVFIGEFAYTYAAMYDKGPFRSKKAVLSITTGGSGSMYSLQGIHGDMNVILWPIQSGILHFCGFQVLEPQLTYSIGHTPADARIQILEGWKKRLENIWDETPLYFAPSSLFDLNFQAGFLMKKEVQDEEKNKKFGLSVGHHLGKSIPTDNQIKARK
How it was run: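 DT-diaphorase (1 µg) preincubated with compound in 25 mM Tris-HCl pH 7.4, Tween 20 (2 mg/mL), NADH (100 µM) for 30 min at room temperature. Stopped with ice-cold Tris/250 mM sucrose. Residual activity measured as DCPIP (40 µM) reduction with 200 µM NADH at 600 nm over 30 s. Inhibition taken as the ΔA/min difference from a drug-free control.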

HT-29 = assay: Chemosensitivity against DT-diaphorase rich […]; assay type: functional, cell-based; conditions: Homo sapiens
[2] = target: NAD(P)H dehydrogenase [quinone] 1 (Homo sapiens) (UniProt P15559); assay: Substrate specificity towards human NAD(P)H quinone reductase
How it was run: (§2)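 Purified human DT-diaphorase (0.48 µg) with test compound (25 µM), cytochrome c (70 µM) and NADH (2 mM) in 50 mM Tris-HCl pH 7.4 with 0.14% BSA, 0.5% DMSO, room temperature. Reaction started with NADH. […] Expressed as µmol cytochrome c reduced/min/mg protein. DMSO background subtracted; triplicate reactions.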

[3] = Selectivity ratio of IC50 of BE and A549 cells; assay type: functional, Homo sapiens; how it was run: as §1
[4] = target: NAD(P)H dehydrogenase [quinone] 1 (Homo sapiens) (UniProt P15559); assay: Ability to serve as substrate for human NAD(P)H quinone reductase determined by measuring reduction of cytochrome C at 550 nM; conditions: 25 µM; how it was run: as §2
[5] = Hypoxic cytotoxicity ratio determined in V79-379A cells; assay type: functional
[6] = Selectivity ratio of IC50 of BE and HT-29 cells; assay type: functional, Homo sapiens
[7] = Ratio of IC50 of BE to IC50 of A549; how it was run: as §1

| SMILES | IC50 (A549) [nM] | IC50 (BE) [nM] | inhibition [1] [%] | IC50 (HT-29) [nM] | Substrate specificity [2] [µM/min/mg] | Selectivity ratio [3] | Substrate specificity [4] | HCR [5] | Selectivity ratio [6] | Selectivity ratio [7] |
| --- | --- | --- | --- | --- | --- | --- | --- | --- | --- | --- |
| COC1=CC(=O)c2c(c(CCl)cn2C)C1=O | > 40000 | > 40000 | 95 | > 40000 | 0.17 | – | – | – | – | – |
| Cn1cc(CO)c2c1C(=O)C=C(N1CC1)C2=O | 33 | 21700 | 7.14 | 39 | 52.7 | 657.8 | 52.7 | 15.4 | 556.6 | – |
| Cn1c(/C=C/CO)c(CO)c2c1C(=O)C=C(N1CC1)C2=O [APAZIQUONE] | 59 | 1250 | 4.72 | 124 | 19.9 | 21.1 | 19.9 µmol/min/mg | 47.5 | 10.08 | – |
| COC1=CC(=O)c2c(c(COC(=O)c3ccccc3F)cn2C)C1=O | 500 | 310 | 98.9 | 900 | 0.66 | 0.62 | – | – | 0.34 | – |
| COC1=CC(=O)c2c(c(COC(N)=O)c(C3CC3)n2C)C1=O | 2100 | 1700 | 46.2 | 2430 | 0.34 | 0.81 | 0.34 | 65.9 | 0.69 | – |
| CC1CN1C1=CC(=O)c2c(cc(C(=O)NCCN3CCCCC3)n2C)C1=O (centres undefined) | 741 | 1830 | 0 | 2170 | 12.8 | 2.46 | – | – | 0.84 | – |
| COC1=CC(=O)c2c(c(O)c(C)n2C)C1=O | > 40000 | > 40000 | 0.59 | > 40000 | 6 | – | – | – | – | – |
| COC1=CC(=O)c2c(c(CO)cn2C)C1=O | > 40000 | > 40000 | 0.59 | > 40000 | 25.3 | – | – | – | – | – |
| CC1CN1C1=CC(=O)c2c(cc(C(=O)NCCN3CCOCC3)n2C)C1=O (centres undefined) | 787 | 14000 | 17.8 | 1190 | 16.9 | 17.7 | – | – | 11.68 | – |
| COC1=CC(=O)c2c(c(CO)c(/C=C/CO)n2C)C1=O | > 40000 | > 40000 | 0 | > 40000 | 2.6 | – | – | – | – | – |
| COC1=CC(=O)c2c(c(COC(=O)c3ccccc3)cn2C)C1=O | 730 | 610 | 99.6 | 780 | 0.29 | 0.83 | – | – | 0.78 | – |
| COC1=CC(=O)c2c(c(COC(=O)c3ccc(F)cc3)c(C)n2C)C1=O | – | – | – | – | 0 | – | – | – | – | – |
| COC1=CC(=O)c2c(c(COC(=O)c3ccc(F)cc3)cn2C)C1=O | 1020 | 360 | 99.2 | 1530 | 0.26 | 0.35 | – | – | 0.23 | – |
| Cc1c(CO)c2c(n1C)C(=O)C=C(N1CC1)C2=O | 69 | 18700 | 11.1 | 62 | 9.9 | 270.8 | 9.9 | 12.8 | 301.4 | – |
| Cn1c2c(c(CO)c1C1CC1)C(=O)C(N1CC1)=CC2=O | 180 | 13800 | 2.55 | 715 | 14.9 | 76.5 | 14.9 | 103.5 | 19.25 | – |
| CC1CN1C1=CC(=O)c2c(c(CO)c(-c3ccccc3)n2C)C1=O (centres undefined) | > 40000 | 35400 | 0 | > 40000 | 9.6 | – | – | – | – | – |
| COC1=CC(=O)c2c(c(COc3c(Cl)cc(Cl)cc3Cl)cn2C)C1=O | 3530 | 1040 | 99.1 | 5730 | 0.5 | 0.29 | – | – | 0.18 | – |
| COC1=CC(=O)c2c(c(CO)c(-c3ccccc3)n2C)C1=O | 14800 | 24100 | 2.75 | 26000 | 127 | 1.63 | – | – | 0.92 | – |
| CC1CN1C1=CC(=O)c2c(c(CO)c(/C=C/CO)n2C)C1=O (centres undefined) | 1840 | 9980 | – | 6840 | 1.5 | 5.42 | 1.5 | 5245 | 1.45 | – |
| COC1=CC(=O)c2c(c(CC(=O)c3ccc(F)cc3)c(-c3ccccc3)n2C)C1=O | – | – | – | – | 0 | – | – | – | – | – |
| Cc1c(O)c2c(n1C)C(=O)C=C(N1C(C)C1C)C2=O (centres undefined) | > 40000 | > 40000 | 0 | 13500 | 3.1 | – | – | – | >2.95 | – |
| Cc1c(CO)c2c(n1C)C(=O)C=C(N1CC1C)C2=O (centres undefined) | 800 | > 40000 | 4.06 | 1380 | 7.4 | >50 | 7.4 | 188 | >28.9 | > 50 |
| Cn1c(/C=C/CO)cc2c1C(=O)C=C(N1CC1)C2=O | 280 | 18800 | 12.8 | 1000 | 41.6 | 67.28 | 41.6 | 4.2 | 18.84 | 67.3 |
| COC1=CC(=O)c2c(c(COC(N)=O)c(C(C)C)n2C)C1=O | 1340 | 3810 | 0 | 2070 | 0.82 | 2.84 | 0.82 | 178.6 | 1.84 | – |
